From ChEMBL document CHEMBL3627671, “Novel derivatives of nitro-substituted salicylic acids: Synthesis, antimicrobial activity and cytotoxicity” (Bioorg Med Chem, 2015)
Converted amounts (≈) assume the structure as drawn.

Key:
Assay type in all cases: functional
Mycobacterium avium [1] = test: Antimycobacterial activity against Mycobacterium avium 330/80 after 14 days; conditions: 330/80, 336 h
[2] = tested on: Mycobacterium tuberculosis; test: Antimycobacterial activity against Mycobacterium tuberculosis H37Rv 331/88 after 21 days; conditions: H37Rv 331/88, 504 h
Mycobacterium kansasii [3] = test: Antimycobacterial activity against Mycobacterium kansasii 235/80 after 21 days; conditions: 235/80, 504 h
Summary of the method: (§1)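 Šula's semisynthetic medium micromethod at 37 °C, read after 7, 14 and 21 days. The 1.0 McFarland suspension was diluted 10^-4. MIC determined. 6509/96 is a clinical isolate.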

Mycobacterium avium [4] = test: Antimycobacterial activity against Mycobacterium avium 330/80 after 21 days; conditions: 330/80, 504 h
[5] = tested on: Mycobacterium tuberculosis; test: Antimycobacterial activity against Mycobacterium tuberculosis H37Rv 331/88 after 14 days; conditions: H37Rv 331/88, 336 h
Mycobacterium kansasii [6] = test: Antimycobacterial activity against Mycobacterium kansasii 6509/96 after 14 days; conditions: 6509/96, 336 h; summary of the method: as §1
Mycobacterium kansasii [7] = test: Antimycobacterial activity against Mycobacterium kansasii 6509/96 after 7 days; conditions: 6509/96, 168 h; summary of the method: as §1
Mycobacterium kansasii [8] = test: Antimycobacterial activity against Mycobacterium kansasii 235/80 after 7 days; conditions: 235/80, 168 h; summary of the method: as §1
Mycobacterium kansasii [9] = test: Antimycobacterial activity against Mycobacterium kansasii 6509/96 after 21 days; conditions: 6509/96, 504 h; summary of the method: as §1
Mycobacterium kansasii [10] = test: Antimycobacterial activity against Mycobacterium kansasii 235/80 after 14 days; conditions: 235/80, 336 h; summary of the method: as §1
Lichtheimia corymbifera [11] = test: Antifungal activity against Absidia corymbifera 272 after 24 hrs by microdilution broth method; conditions: Lichtheimia corymbifera, 272, 24 h
Summary of the method: (§2)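 CLSI M27-A3 broth microdilution in RPMI 1640 with glutamine, buffered to pH 7.0 with MOPS; DMSO diluent. Yeast inoculum 5 × 10^3 ± 0.2 CFU/mL. Moulds grown on Sabouraud agar 3–10 days before spore harvest, final inoculum 0.5-5 × 10^4 CFU/mL, checked in a Bürker chamber. Incubated dark, humid, 35 °C, read at 24 and 48 h visually and at 540 nm. MIC taken as ≥80% (yeasts) or ≥50% (filamentous) growth reduction versus control.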

Trichosporon asahii [12] = test: Antifungal activity against Trichosporon asahii 1188 after 48 hrs by microdilution broth method; conditions: Trichosporon asahii, 1188, 48 h; summary of the method: as §2
Candida tropicalis [13] = test: Antifungal activity against Candida tropicalis 156 after 48 hrs by microdilution broth method; conditions: Candida tropicalis, 156, 48 h; summary of the method: as §2
Candida tropicalis [14] = test: Antifungal activity against Candida tropicalis 156 after 24 hrs by microdilution broth method; conditions: Candida tropicalis, 156, 24 h; summary of the method: as §2
Trichosporon asahii [15] = test: Antifungal activity against Trichosporon asahii 1188 after 24 hrs by microdilution broth method; conditions: Trichosporon asahii, 1188, 24 h; summary of the method: as §2
Nakaseomyces glabratus [16] = test: Antifungal activity against Candida glabrata 20/I after 24 hrs by microdilution broth method; summary of the method: as §2
[17] = tested on: Trichophyton mentagrophytes; test: Antifungal activity against Trichophyton mentagrophytes 445 after 24 hrs by microdilution broth method; conditions: Trichophyton mentagrophytes, 445, 24 h
Aspergillus fumigatus [18] = test: Antifungal activity against Aspergillus fumigatus 231 after 48 hrs by microdilution broth method; conditions: Aspergillus fumigatus, 231, 48 h; summary of the method: as §2
Lichtheimia corymbifera [19] = test: Antifungal activity against Absidia corymbifera 272 after 48 hrs by microdilution broth method; conditions: Lichtheimia corymbifera, 272, 48 h; summary of the method: as §2
Nakaseomyces glabratus [20] = test: Antifungal activity against Candida glabrata 20/I after 48 hrs by microdilution broth method; summary of the method: as §2
Aspergillus fumigatus [21] = test: Antifungal activity against Aspergillus fumigatus 231 after 24 hrs by microdilution broth method; conditions: Aspergillus fumigatus, 231, 24 h; summary of the method: as §2
Pichia kudriavzevii [22] = test: Antifungal activity against Candida krusei E28 after 48 hrs by microdilution broth method; conditions: E28, 48 h; summary of the method: as §2
Candida albicans [23] = test: Antifungal activity against Candida albicans ATCC 44859 after 48 hrs by microdilution broth method; conditions: ATCC 44859, 48 h; summary of the method: as §2
Candida albicans [24] = test: Antifungal activity against Candida albicans ATCC 44859 after 24 hrs by microdilution broth method; conditions: ATCC 44859, 24 h; summary of the method: as §2
[25] = tested on: Trichophyton mentagrophytes; test: Antifungal activity against Trichophyton mentagrophytes 445 after 48 hrs by microdilution broth method; conditions: Trichophyton mentagrophytes, 445, 48 h
Pichia kudriavzevii [26] = test: Antifungal activity against Candida krusei E28 after 24 hrs by microdilution broth method; conditions: E28, 24 h; summary of the method: as §2
[27] = tested on: Staphylococcus epidermidis; test: Antibacterial activity against Staphylococcus epidermidis H 6966/08 after 48 hrs by microdilution broth method; conditions: H 6966/08, 48 h
Summary of the method: (§3)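 Mueller-Hinton broth microdilution (modified M07-A07), pH 7.4 (±0.2). Compounds dissolved in DMSO, tested at final 500 to 0.49 µmol/L. Inoculum in sterile water matched to 0.5 McFarland. Incubated in the dark, humid atmosphere, 35 °C, read at 24 and 48 h visually and at 540 nm. MIC taken as ≥95% growth reduction (IC95) versus control.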

Enterococcus sp. [28] = test: Antibacterial activity against Enterococcus sp. J 14365/08 after 48 hrs by microdilution broth method; conditions: J 14365/08, 48 h; summary of the method: as §3
Klebsiella pneumoniae [29] = test: Antibacterial activity against Klebsiella pneumoniae D 11750/08 after 48 hrs by microdilution broth method; conditions: D 11750/08, 48 h; summary of the method: as §3
Staphylococcus aureus [30] = test: Antibacterial activity against Staphylococcus aureus CCM 4516/08 after 48 hrs by microdilution broth method; conditions: CCM 4516/08, 48 h
Klebsiella pneumoniae [31] = test: Antibacterial activity against ESBL-positive Klebsiella pneumoniae J 14368/08 after 24 hrs by microdilution broth method; conditions: J 14368/08, 24 h; summary of the method: as §3
Staphylococcus aureus [32] = test: Antibacterial activity against methicillin-resistant Staphylococcus aureus H 5996/08 after 48 hrs by microdilution broth method; conditions: H 5996/08, 48 h
Klebsiella pneumoniae [33] = test: Antibacterial activity against Klebsiella pneumoniae D 11750/08 after 24 hrs by microdilution broth method; conditions: D 11750/08, 24 h; summary of the method: as §3
Escherichia coli [34] = test: Antibacterial activity against Escherichia coli CCM4517 after 24 hrs by microdilution broth method; conditions: CCM4517, 24 h; summary of the method: as §3
Enterococcus sp. [35] = test: Antibacterial activity against Enterococcus sp. J 14365/08 after 24 hrs by microdilution broth method; conditions: J 14365/08, 24 h; summary of the method: as §3
Klebsiella pneumoniae [36] = test: Antibacterial activity against ESBL-positive Klebsiella pneumoniae J 14368/08 after 48 hrs by microdilution broth method; conditions: J 14368/08, 48 h; summary of the method: as §3
[37] = tested on: Staphylococcus epidermidis; test: Antibacterial activity against Staphylococcus epidermidis H 6966/08 after 24 hrs by microdilution broth method; conditions: H 6966/08, 24 h; summary of the method: as §3
Staphylococcus aureus [38] = test: Antibacterial activity against methicillin-resistant Staphylococcus aureus H 5996/08 after 24 hrs by microdilution broth method; conditions: H 5996/08, 24 h
Pseudomonas aeruginosa [39] = test: Antibacterial activity against Pseudomonas aeruginosa CCM 1961 after 48 hrs by microdilution broth method; conditions: CCM 1961, 48 h; summary of the method: as §3
Pseudomonas aeruginosa [40] = test: Antibacterial activity against Pseudomonas aeruginosa CCM 1961 after 24 hrs by microdilution broth method; conditions: CCM 1961, 24 h; summary of the method: as §3
Escherichia coli [41] = test: Antibacterial activity against Escherichia coli CCM4517 after 48 hrs by microdilution broth method; conditions: CCM4517, 48 h; summary of the method: as §3
Staphylococcus aureus [42] = test: Antibacterial activity against Staphylococcus aureus CCM 4516/08 after 24 hrs by microdilution broth method; conditions: CCM 4516/08, 24 h

SMILES | MIC (Mycobacterium avium [1]) | MIC [2] | MIC (Mycobacterium kansasii [3]) | MIC (Mycobacterium avium [4]) | MIC [5] | MIC (Mycobacterium kansasii [6]) | MIC (Mycobacterium kansasii [7]) | MIC (Mycobacterium kansasii [8]) | MIC (Mycobacterium kansasii [9]) | MIC (Mycobacterium kansasii [10]) | further results
O=C(Nc1ccc([N+](=O)[O-])c(C(F)(F)F)c1)c1cccc([N+](=O)[O-])c1O | 250 µM (≈ 92.8 µg/mL) | 16 µM (≈ 5.94 µg/mL) | 125 µM (≈ 46.4 µg/mL) | 500 µM (≈ 186 µg/mL) | 16 µM (≈ 5.94 µg/mL) | 62.5 µM (≈ 23.2 µg/mL) | 32 µM (≈ 11.9 µg/mL) | 32 µM (≈ 11.9 µg/mL) | 62.5 µM (≈ 23.2 µg/mL) | 62.5 µM (≈ 23.2 µg/mL) | 
O=C(Nc1cccc([N+](=O)[O-])c1)c1cccc([N+](=O)[O-])c1O | > 500 µM | 62.5 µM (≈ 19 µg/mL) | 250 µM (≈ 75.8 µg/mL) | > 500 µM | 62.5 µM (≈ 19 µg/mL) | 250 µM (≈ 75.8 µg/mL) | 62.5 µM (≈ 19 µg/mL) | 62.5 µM (≈ 19 µg/mL) | 250 µM (≈ 75.8 µg/mL) | 250 µM (≈ 75.8 µg/mL) | 
O=C(Nc1ccc([N+](=O)[O-])cc1)c1cccc([N+](=O)[O-])c1O | 125 µM (≈ 37.9 µg/mL) | 32 µM (≈ 9.7 µg/mL) | 125 µM (≈ 37.9 µg/mL) | 125 µM (≈ 37.9 µg/mL) | 32 µM (≈ 9.7 µg/mL) | 125 µM (≈ 37.9 µg/mL) | 62.5 µM (≈ 19 µg/mL) | 32 µM (≈ 9.7 µg/mL) | 125 µM (≈ 37.9 µg/mL) | 62.5 µM (≈ 19 µg/mL) | 
OC(Cn1cncn1)(Cn1cncn1)c1ccc(F)cc1F [FLUCONAZOLE] |  |  |  |  |  |  |  |  |  |  | MIC (Lichtheimia corymbifera [11]): > 500 µM; MIC (Trichosporon asahii [12]): 500 µM (≈ 153 µg/mL); MIC (Candida tropicalis [13]): > 500 µM; MIC (Candida tropicalis [14]): > 500 µM; MIC (Trichosporon asahii [15]): 250 µM (≈ 76.6 µg/mL); MIC (Nakaseomyces glabratus [16]): 31.2 µM (≈ 9.57 µg/mL); MIC [17]: 7.81 µM (≈ 2.39 µg/mL); MIC (Aspergillus fumigatus [18]): > 500 µM; MIC (Lichtheimia corymbifera [19]): > 500 µM; MIC (Nakaseomyces glabratus [20]): 500 µM (≈ 153 µg/mL); MIC (Aspergillus fumigatus [21]): > 500 µM; MIC (Pichia kudriavzevii [22]): 250 µM (≈ 76.6 µg/mL); MIC (Candida albicans [23]): 0.24 µM (≈ 0.0735 µg/mL); MIC (Candida albicans [24]): 0.24 µM (≈ 0.0735 µg/mL); MIC [25]: 125 µM (≈ 38.3 µg/mL); MIC (Pichia kudriavzevii [26]): 125 µM (≈ 38.3 µg/mL)
NNC(=O)c1ccncc1 [ISONIAZID] | > 250 µM | 1 µM (≈ 0.137 µg/mL) | > 250 µM | > 250 µM | 0.5 µM (≈ 0.0686 µg/mL) | 8 µM (≈ 1.1 µg/mL) | 4 µM (≈ 0.549 µg/mL) | > 250 µM | 8 µM (≈ 1.1 µg/mL) | > 250 µM | 
CC1(C)S[C@@H]2[C@H](NC(=O)Cc3ccccc3)C(=O)N2[C@H]1C(=O)O [PENICILLIN G] |  |  |  |  |  |  |  |  |  |  | MIC [27]: 250 µM (≈ 83.6 µg/mL); MIC (Enterococcus sp. [28]): 15.6 µM (≈ 5.22 µg/mL); MIC (Klebsiella pneumoniae [29]): 500 µM (≈ 167 µg/mL); MIC (Staphylococcus aureus [30]): 0.98 µM (≈ 0.328 µg/mL); MIC (Klebsiella pneumoniae [31]): > 500 µM; MIC (Staphylococcus aureus [32]): 125 µM (≈ 41.8 µg/mL); MIC (Klebsiella pneumoniae [33]): 500 µM (≈ 167 µg/mL); MIC (Escherichia coli [34]): 125 µM (≈ 41.8 µg/mL); MIC (Enterococcus sp. [35]): 7.81 µM (≈ 2.61 µg/mL); MIC (Klebsiella pneumoniae [36]): > 500 µM; MIC [37]: 250 µM (≈ 83.6 µg/mL); MIC (Staphylococcus aureus [38]): 62.5 µM (≈ 20.9 µg/mL); MIC (Pseudomonas aeruginosa [39]): > 500 µM; MIC (Pseudomonas aeruginosa [40]): > 500 µM; MIC (Escherichia coli [41]): 125 µM (≈ 41.8 µg/mL); MIC (Staphylococcus aureus [42]): 0.98 µM (≈ 0.328 µg/mL)
